Screening results: PubChem, several laboratories
Compounds with a hit are over-represented: about 1.4% of the library has one in this group of screens.
NR2E3 ag-1: inhibitors of NR2E3-RetCOR corepressor binding, primary screen, NR2E3 agonist project, biochemical, TR-FRET, GST-NR2E3, biotin-RetCOR | 320,000 tested, 0.12% active | inhibition of corepressor binding, % at 4.78 µM | Photoreceptor-specific nuclear receptor (Homo sapiens), Q9Y5X4 | 1536-well;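 active means percent inhibition above the cutoff of mean plus 3 SD of all tested compounds, set per screening campaign, cut at about 20% in these data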;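 further: 0% = DMSO wells and 100% = biotin wells as full block of FRET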
Target sequence (Q9Y5X4 whole entry, looked up): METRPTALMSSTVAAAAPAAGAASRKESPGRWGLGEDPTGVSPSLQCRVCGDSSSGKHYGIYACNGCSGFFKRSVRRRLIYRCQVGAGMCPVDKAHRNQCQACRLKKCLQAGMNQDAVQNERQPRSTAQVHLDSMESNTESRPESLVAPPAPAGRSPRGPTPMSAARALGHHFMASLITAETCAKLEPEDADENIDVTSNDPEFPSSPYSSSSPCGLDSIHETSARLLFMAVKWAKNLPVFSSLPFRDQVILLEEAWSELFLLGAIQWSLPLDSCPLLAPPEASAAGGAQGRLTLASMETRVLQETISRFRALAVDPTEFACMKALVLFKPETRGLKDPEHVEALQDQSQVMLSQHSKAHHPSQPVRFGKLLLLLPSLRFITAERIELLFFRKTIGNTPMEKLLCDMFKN
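Material: NR2E3–RetCOR corepressor complex / Incubation: Compound–protein incubation for 5 h at 4 °C / Dosing: compound at 4.8 µM, single dose / Detection: time-resolved FRET / Benchmarks: high control biotin, low control 0.6% DMSO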
PG9 binder: binders of HIV-1 gp120 antibody PG9, primary screen, biochemical, TR-FRET. 360,000 tested, 0.43% active. TR-FRET gp120-PG9 antibody binding. HIV-1 gp120 / PG9 antibody interaction. AID 624416, 2012. inhibition, % at 6.7 µM; in the data active means inhibition above about 8.5%
Rev-erbA mod: modulators of Rev-erb alpha DNA binding, primary screen, biochemical, FITC-DNA, fluorescence polarization, uHTS; Nuclear receptor subfamily 1 group D member 1 (Homo sapiens), P20393; Rev-erbα–FITC-DNA binding, 90 min; activity, % at 10 µM; 370,000 tested, 0.79% active; AID 1259318, 2017;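 active means activity above about 14%, limit read from the data; passing the limit was not always enough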;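 further: 0% = DMSO wells with 35 nM protein and 100% = DMSO wells with 750 nM protein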
NR2E3 ag-2: NR2E3 agonists in two-hybrid cells, primary screen, cell-based, luminescence, CHO-S, Gal4-NCOR/VP16-NR2E3. Photoreceptor-specific nuclear receptor (Homo sapiens), Q9Y5X4. luciferase. inhibition of corepressor binding, % at 3.98 µM. 360,000 tested, 0.35% active. AID 602229, 2012;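 active means inhibition above the mean of all tested compounds plus 3 SD, cut at about 70% in these data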;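 further: 0% = DMSO with NR2E3 transfected cells and 100% = cells lacking NR2E3 construct; higher means lower luciferase signal from less NR2E3 corepressor binding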
PG9 binder conf: binders of anti-gp120 antibody PG9, confirmation, biochemical, TR-FRET; AID 651571, 2012; inhibition, % at 6.7 µM; 1,500 tested, 90% active; shares compounds with PG9 binder; TR-FRET PG9 antibody binding; in the data active means inhibition above about 9%
PGV04 Ab binding: binders of control antibody PGV04, counter-screen for PG9 antibody binder project, biochemical, TR-FRET, distinct HIV envelope site; shares compounds with PG9 binder; TR-FRET PGV04 antibody-gp120 binding; inhibition, % at 6.7 µM; 1,500 tested, 95% active; AID 651604, 2012; in the data active means inhibition above about 9.5%
NR1D1 mod conf: modulators of Rev-erb alpha DNA binding, confirmation, biochemical, FITC-DNA, fluorescence polarization, single point; shares compounds with Rev-erbA mod; 90 min; 3,000 tested, 61% active; AID 1259319, 2017; activation, % at 25 µM;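 active means activation at or above a set limit, or at least 3 SD above the negative control mean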;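 further: 0% = 35 nM protein with DMSO and 100% = 750 nM protein high control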
RORg counter: modulation of RORgamma DNA binding, dose response, counter-screen for Rev-erb alpha modulator project, biochemical, fluorescence polarization, FITC-DNA | shares compounds with Rev-erbA mod | purified RORgamma protein-FITC-DNA binding | IC50, µM | 910 tested, 8% active;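 active means Compounds whose fitted half-maximal concentration for disrupting protein-DNA binding is below 10 micromolar; the record names Rev-erb in its text, so the target is in doubt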
The depositor's hits bear a star; i = inactive; / = no result given.

SMILES	NR2E3 ag-1	PG9 binder	Rev-erbA mod	NR2E3 ag-2	PG9 binder conf	PGV04 Ab binding	NR1D1 mod conf	others
C[C@H]1C(=O)CC[C@@]23CCCN2C(=O)CCC[C@@H]13	/	/	1.1	/	/	/	/
COC(=O)c1c(NC(C)=O)sc(C(=O)Nc2ccccc2F)c1C	0.0	30.9*	26.2*	-7.6	36.3*	45.4*	20.9*
CN1CCC(N[C@@H](Cc2ccccc2)C(=O)NCC(c2ccccc2)c2ccccc2)(C(=O)NC2CCCCC2)CC1	/	/	-3.2	/	/	/	/
CC(=O)c1cccc(NC(=O)CCc2nc3sc4c(c3c(=O)[nH]2)CCCC4)c1	0.5	13.5*	23.3*	-29.3	10.9*	23.8*	17.8*
Cc1cc(C)c(C#N)c(SCC(=O)Nc2cccc(S(=O)(=O)N3CCCC3)c2)n1	/	37.4*	21.4*	18.7	40.8*	65.4*	11.2*
CCS(=O)(=O)Nc1ccc2c(c1)C(=O)N(C)[C@@H]1CC[C@H](CC(=O)NCCOC)O[C@H]1CO2	/	/	-1.0	/	/	/	/
Oc1ccc(Br)cc1C1Nc2ccccc2S1 (stereo unspecified)	-7.7	24.8*	151.7*	-46.1	20.6*	43.6*	88.6*	RORg counter=>40
COc1ccc(OC)c(S(=O)(=O)Nc2ccc3c(c2)N(C(C)=O)CCC3)c1	-4.9	-0.9	4.0	7.9	/	/	/
O=C(CCCCn1c(=O)[nH]c2ccccc2c1=O)N1CCN(c2cccc(C(F)(F)F)c2)CC1	1.8	-0.4	-0.5	5.6	/	/	/
C=CCn1c(SCc2nc3ccccc3c(=O)[nH]2)nc2scc(C3CC3)c2c1=O	8.0	14.7*	25.8*	-2.3	16.9*	28.8*	22.1*
CCCCS(=O)(=O)N1C2=NC3=C(C(=O)N(CCOC)C3=O)C3N(C)c4ccccc4[C@]23C[C@H]1CO (stereo partly specified)	/	/	2.3	/	/	/	/
C=CCN1C(=O)[C@@H](CC(=O)NCCCC)[C@]2(C(=O)OCC)CCCCC/C=C/12	/	/	-2.5	/	/	/	/
Cc1ccccc1CNC(=O)C1CCCN(c2ncccn2)C1 (stereo unspecified)	/	/	-1.4	/	/	/	/
COc1cc(NC(=O)c2ccccc2)c(C)cc1NC(=O)CSc1nnc(COc2ccccc2)n1Cc1ccco1	/	/	-4.1	/	/	/	/
COc1cc(-c2ccc3c(=O)c4ccccc4sc3c2)cc(OC)c1OC	/	17.0*	75.7*	-4.5	20.4*	31.3*	48.6*	RORg counter=>40
COc1cc(/C=C2\SC(=S)N(NC(=O)c3ccccc3O)C2=O)ccc1O	2.8	-4.1	5.5	-19.5	/	/	/
O=C(CSc1nnc(-c2ccccn2)n1-c1ccccc1)c1ccc(Cl)c(Cl)c1	/	/	-0.3	/	/	/	/
Cc1sc2nc(SCC(=O)NCc3ccco3)n(-c3ccccc3)c(=O)c2c1C	1.3	51.0*	101.8*	-10.1	57.9*	75.4*	85.1*
COc1ccc(-n2nc(C(=O)NCC(=O)Nc3ccc(F)cc3)c3ccccc3c2=O)cc1	4.8	10.6*	38.6*	-10.4	17.3*	25.0*	8.0
CCOC(=O)c1c(-c2ccccc2)csc1NC(=O)c1ccc(S(=O)(=O)N2CC(C)OC(C)C2)cc1 (stereo unspecified)	-0.7	-0.3	4.2	-13.2	/	/	/
Cc1cc(-n2c(SCC(=O)Nc3ccc(Br)cc3)nc3n[nH]c(C)c3c2=N)ccc1Cl	0.9	24.4*	37.5*	-27.2	20.6*	28.9*	22.0*
O=C(NCc1ccco1)C1CCCN(c2ncccn2)C1 (stereo unspecified)	/	/	-4.2	/	/	/	/
CCOC(=O)c1sc(NC(=O)CN(CC)CC)c(C(=O)OCC)c1C	-0.3	17.0*	43.1*	2.0	1.3	3.0	10.7
COc1ccc(-c2noc(C3CCCN(C(=O)Nc4ccc(Cl)cc4)C3)n2)cc1 (stereo unspecified)	/	/	5.0	/	/	/	/
C=CCN1[C@H](Cc2ccccc2)COc2cc(F)ccc2S1(=O)=O	/	/	4.4	/	/	/	/
SMILES	NR2E3 ag-1	PG9 binder	Rev-erbA mod	NR2E3 ag-2	PG9 binder conf	PGV04 Ab binding	NR1D1 mod conf	others
Cc1cc(NC(=O)COc2ccc3oc4ccccc4c3c2)no1	7.1	22.6*	35.9*	-0.1	22.7*	31.9*	25.8*
Cc1ccccc1NC(=O)[C@@H]1CCCN1S(=O)(=O)c1cccc2cccnc12	/	/	4.3	/	/	/	/
Cc1cccc(-c2cccc3c4c([nH]c23)[C@@H]2C[C@H]3[C@@H](C(=O)N2CC4)[C@H](C)ON3C)c1	/	/	2.9	/	/	/	/
COc1ccc(-c2nnc(NC(=O)C(C)C)s2)c(OC)c1	12.4	12.5*	38.0*	1.6	20.1*	30.1*	28.2*	RORg counter=>40
CCOc1ccc(NC(=O)CNC(=O)c2nn(-c3ccc(OC)c(OC)c3)c(=O)c3ccccc23)cc1	i	40.1*	111.4*	-8.5	23.2*	61.1*	91.4*	RORg counter=>40
CCOC(=O)C1(Cc2ccccc2)CCN(Cc2ccnc3ccccc23)CC1	/	/	-4.1	/	/	/	/
Cc1ccc2oc(=O)c3cnn(CC(=O)N4CCCc5ccccc54)c3c2c1	3.2	14.7*	50.6*	24.0	34.9*	50.5*	44.0*
CCCCCN1CCCCC(NC(=O)c2cc(OC)c(OC)c(OC)c2)C1=O (stereo unspecified)	/	/	-2.9	/	/	/	/
O=C(CNC(=O)c1sc2ccccc2c1Cl)NCc1cccc(C(F)(F)F)c1	7.3	15.4*	31.1*	18.4	17.3*	19.1*	17.3*
CC(C)C[C@@H]1COc2cc(Br)ccc2S(=O)(=O)N1Cc1cn(Cc2ccc(C(F)(F)F)cc2)nn1	/	/	-0.1	/	/	/	/
Cc1ccc2nc(SCC(=O)Nc3ccc4sc(C)nc4c3)c(C#N)cc2c1	-1.7	33.4*	73.4*	-6.6	29.5*	53.9*	71.4*	RORg counter=>40
CCC(C(=O)NC1CCCC1)N(C(=O)c1snc(C(N)=O)c1N)c1ccc(OC)cc1 (stereo unspecified)	6.7	33.9*	17.5*	-9.6	15.2*	41.1*	-3.2
COc1ccccc1C(=O)NCCNc1nc2cc(C)cc(C)c2cc1C#N	5.9	0.0	3.8	10.8	/	/	/
COc1ccc(-c2c(C)nc3c(-c4ccsc4)cnn3c2N)cc1	2.2	36.4*	107.9*	-73.4	7.8	16.0*	65.8*	RORg counter=>40
CCOC(=O)c1c(NC(=O)C2c3ccccc3Oc3ccccc32)sc(C(N)=O)c1C	5.3	33.4*	40.5*	-9.3	28.3*	41.2*	26.1*
CCn1c(=O)cc(OCC(=O)N2CCc3ccccc32)c2ccccc21	/	39.9*	45.4*	-19.2	49.6*	70.7*	11.6*
